Among the data in ChEMBL document CHEMBL1250446, “Novel targets for Huntington's disease in an mTOR-independent autophagy pathway” (Nat Chem Biol, 2008) are Activity values, retold here.

SMILES strings stand for the structures. Active and inactive are the calls of the source. The rule behind the calls is not given here.

The test system of data set [1] is SK-N-MC. Briefly: Cytotoxicity against human SK-N-MC cells expressing EGFP-HDQ74 at 1 uM after 48 hrs. Format: cell-based.
Data set [2] is filed under the species Mus musculus. Briefly: Induction of autophagy in Atg deficient mouse […] expressing EGFP-HDQ74 at 1 uM after 48 hrs. Format: functional.
Data set [3] concerns SK-N-MC. The data set is described as follows: Induction of autophagy in Atg positive human SK-N-MC cells expressing EGFP-HDQ74 at 1 uM after 48 hrs. Format: functional, cell-based.
Data set [4] has as its system SK-N-SH (Homo sapiens). Briefly: Induction of autophagy in human SK-N-SH cells assessed as increase in LC3-2 level at 3 uM after 24 hrs by immunoblotting analysis.
In data set [5] the test system is SK-N-SH (Homo sapiens). The data set is described as follows: Induction of autophagy in human SK-N-SH cells expressing EGFP-HDQ74 assessed as reduction in EGFP-HDQ74 aggregation at 1 uM after 48 hrs by densitometric analysis.
The subject of data set [6] is PC-12. The data set is described as follows: Induction of autophagy in rat stable inducible PC12 cells expressing A53T alpha-synuclein assessed as A53T alpha-synuclein clearance at 500 uM after 24 hrs by densitometric analysis. The format is functional, cell-based. A digest of the protocol: (§1)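 Inducible PC12 A53T α-synuclein (HA) cells induced with 1 μg/ml doxycycline for 48 h. Doxycycline then removed for 24 h with compound or DMSO. Remaining protein measured by anti-HA immunoblot, densitometry relative to actin.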

Data set [7] relates to SK-N-SH. The data set is described as follows: Induction of autophagy in human SK-N-SH cells expressing EGFP-HDQ74 assessed as reduction in EGFP-HDQ74 aggregation at 500 uM after 48 hrs by densitometric analysis. Format: functional, cell-based.
Data set [8] has as its system HeLa. The data set is described as follows: Induction of autophagy in human HeLa cells expressing EGFP-LC3 assessed as increase in LC3-2 level at 400 nM in presence of erythro-9-(3-(2-hydroxynonyl)adenine. Format: functional, cell-based.
For data set [9], the system named is PC-12. Briefly: Induction of autophagy in rat stable inducible PC12 cells assessed as increase in LC3-2 level after 24 hrs by immunoblotting analysis. The format is functional, cell-based. An outline of the steps:
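Endogenous LC3-II in PC12 cells after 24 h exposure; immunoblot densitometry relative to actin.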

Data set [10] deals with PC-12. The data set is described as follows: Induction of autophagy in rat stable inducible PC12 cells expressing A53T alpha-synuclein and endogenously I1R assessed as increase in A53T alpha-synuclein clearance at 1 uM after 24 hrs by densitometric analysis. Format: functional, cell-based. A digest of the protocol:
as §1

The test system of data set [11] is PC-12. Briefly: Induction of autophagy in rat stable inducible PC12 cells expressing EGFP-HDQ74 and endogenously I1R assessed as decrease in EGFP-HDQ74 aggregation at 1 uM after 24 hrs by densitometric analysis. The format is functional, cell-based.
The test system of data set [12] is SK-N-MC. The data set is described as follows: Induction of autophagy in human SK-N-MC cells expressing A53T alpha-synuclein and endogenously I1R/alpha2 AR assessed as increase in A53T alpha-synuclein clearance at 1 uM after 24 hrs by densitometric analysis. The format is functional, cell-based.
Data set [13] relates to SK-N-MC. The data set is described as follows: Induction of autophagy in human SK-N-MC cells expressing EGFP-HDQ74 and endogenously I1R/alpha2 AR assessed as decrease in EGFP-HDQ74 aggregation at 1 uM after 24 hrs by densitometric analysis. The format is functional, cell-based.
Data set [14] deals with HeLa. The data set is described as follows: Induction of autophagy in human HeLa cells expressing EGFP-LC3 assessed as increase in LC3-2 level at 400 nM. Format: functional, cell-based.
Data set [15] concerns COS-7. The data set is described as follows: Effect on mTOR-signaling in african green monkey COS7 cells assessed as phospho-S6K at 2.5 uM by immunoblotting analysis. The format is cell-based. The following applies: Chlorocebus aethiops. An outline of the steps:
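COS-7 cells exposed 24 h (0.2 μM rapamycin as positive control for mTOR inhibition); lysates immunoblotted for phospho-S6K, with densitometry of phospho-S6K relative to total S6K.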
(In general: Immunoblotting shows a protein as a band on a membrane.)

The test system of data set [16] is COS-7. The data set is described as follows: Induction of autophagy in african green monkey COS7 cells expressing EGFP-Atg5 assessed as increase in Atg5 level at 10 uM after 48 hrs by immunoblotting analysis. Format: functional, cell-based. To be noted: Chlorocebus aethiops. An outline of the steps:
(§2)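 COS-7 cells co-transfected 4 h with EGFP-Atg5 plus EGFP as transfection control (3:1 ratio), then treated. Atg5 level and cleavage assessed by immunoblotting.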

Data set [17] relates to COS-7. The data set is described as follows: Induction of autophagy in african green monkey COS7 cells expressing EGFP-Atg5 assessed as increase in Atg5 level at 2.5 uM after 48 hrs by immunoblotting analysis. The format is functional, cell-based. To be noted: Chlorocebus aethiops. A digest of the protocol:
as §2

Data set [18] concerns COS-7. The data set is described as follows: Induction of autophagy in african green monkey COS7 cells assessed as intracytosolic calcium concentration nu calpain activation assay. To be noted: Chlorocebus aethiops. The format is functional, cell-based.
Data set [19] relates to COS-7. Briefly: Induction of autophagy in african green monkey COS7 cells expressing EGFP-HDQ74 assessed as EGFP-HDQ74 aggregation at 2.5 uM after 48 hrs. The format is functional, cell-based. To be noted: Chlorocebus aethiops. A digest of the protocol: (§3)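 COS-7 cells transfected with EGFP-HDQ74 (1.5 μg/well) for 4 h, then exposed for the last 24 h of a 48 h post-transfection period. ALLM (50 μM) was added 15 min before thapsigargin. Cells fixed in 4% PFA with DAPI mount; ~200 EGFP-positive cells per sample scored blinded for aggregates. Triplicate, at least twice; odds ratios.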

The subject of data set [20] is PC-12. The data set is described as follows: Induction of autophagy in rat stable inducible PC12 cells expressing A53T alpha-synuclein assessed as A53T alpha-synuclein clearance at 2.5 uM after 24 hrs by densitometric analysis. The format is functional, cell-based. An outline of the steps: (§4)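 Stable inducible PC12 line: A53T α-synuclein (HA-tagged) induced with 1 μg/ml doxycycline for 48 h, then switched off by doxycycline removal for 24 h during treatment. For ALLM (50 μM), 15 min pre-treatment. Anti-HA immunoblot, densitometry relative to actin; DMSO control.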

Data set [21] has as its system COS-7. The data set is described as follows: Induction of autophagy in african green monkey COS7 cells expressing EGFP-HDQ74 assessed as EGFP-HDQ74 aggregation at 2.5 uM after 48 hrs in presence of 50 uM ALLM. The format is functional, cell-based. The following applies: Chlorocebus aethiops. An outline of the steps:
as §3

For data set [22], the system named is PC-12. The data set is described as follows: Induction of autophagy in rat stable inducible PC12 cells expressing A53T alpha-synuclein assessed as A53T alpha-synuclein clearance at 2.5 uM after 24 hrs by densitometric analysis in presence of 50 uM ALLM. The format is functional, cell-based. A digest of the protocol:
as §4

The subject of data set [23] is COS-7. The data set is described as follows: Induction of autophagy in african green monkey COS7 cells assessed as increase in steady state LC-3 positive vesicles at 2.5 uM after 2 hrs by immunofluorescence analysis. The format is functional, cell-based. The following applies: Chlorocebus aethiops. A digest of the protocol:
(§5)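 COS-7 cells treated 2 h, fixed in 4% paraformaldehyde, then immunostained with anti-LC3 and Alexa-conjugated secondary antibodies. LC3-positive vesicles imaged by confocal microscopy (63x oil lens) at room temperature.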

The subject of data set [24] is COS-7. Briefly: Induction of autophagy in african green monkey COS7 cells assessed as increase in LC-3-2 positive vesicles at 2.5 uM after 2 hrs by immunofluorescence analysis. To be noted: Chlorocebus aethiops. Format: functional, cell-based. A digest of the protocol:
as §5

In data set [25] the test system is COS-7. Briefly: Induction of autophagy in african green monkey COS7 cells assessed as increase in LC-3-2 positive vesicles at 2.5 uM after 2 hrs by immunofluorescence analysis n presence of 400 nM bafilomycin A1. Format: functional, cell-based. The following applies: Chlorocebus aethiops.

Consider `Nc1cc(N2CCCCC2)nc(N)[n+]1[O-]` [MINOXIDIL], for which the Activity result in [1] is listed as “Non-toxic”. Further, the result in data set [2] was inactive. Also, the outcome in data set [3], in [4] and in data set [5] was Active.
Regarding `C=C[C@@]1(C)CC(=O)[C@]2(O)[C@@]3(C)[C@@H](O)CCC(C)(C)[C@@H]3[C@H](O)[C@H](OC(C)=O)[C@@]2(C)O1`, the outcome in [6] and in [7] was inactive.
With `CCCCCC[C@@H]([C@@H](C)O)n1cnc2c(N)ncnc21` (relative stereo), the outcome in data set [8] was inactive.
Take `C1COC(NC(C2CC2)C2CC2)=N1`: the Activity result in [9] was “Dose-dependent effect”. The outcome in data set [10], in [11], in data set [12] and in [13] was Active.
As to `CN(C)C(=O)C(CCN1CCC(O)(c2ccc(Cl)cc2)CC1)(c1ccccc1)c1ccccc1` [LOPERAMIDE], in data set [1], the Activity entry is reported as “Non-toxic”. In addition, in data set [5], the outcome was Active.
As to `CO/C1=C\C(C)=C\[C@@H](C)[C@@H](O)[C@@H](C)C/C(C)=C/C=C/[C@H](OC)[C@@H]([C@@H](C)[C@@H](O)[C@H](C)[C@@]2(O)C[C@@H](O)[C@H](C)[C@@H](C(C)C)O2)OC1=O`, the result in data set [14] was Active.
`CCCCc1oc2ccccc2c1C(=O)c1cc(I)c(OCCN(CC)CC)c(I)c1` [AMIODARONE]: the Activity result in [1] is listed as “Non-toxic”. For the same compound, the result in [5] was Active.
As to `Clc1cccc(Cl)c1N=C1NCCN1` [CLONIDINE], the Activity entry in data set [1] was “Non-toxic”.
For the compound `C/C=C(/C)C(=O)O[C@H]1C(C)=C2[C@H]([C@@H]1OC(=O)CCCCCCC)[C@@](C)(OC(C)=O)C[C@H](OC(=O)CCC)[C@@]1(O)[C@H]2OC(=O)[C@@]1(C)O`, the outcome in [15], in data set [18], in data set [19], in data set [20] and in data set [25] was inactive. Besides, the outcome in [16], in data set [17], in data set [21], in data set [22], in data set [23] and in data set [24] was Active.
